Tests used:
HL-60 [1] = assay: Growth inhibitory activity against HL-60 human promyelocytic leukemia cell line relative to NSC-278214; format: functional
HL-60 [2] = assay: Concentration required to reduce cell number (HL-60 human promyelocytic leukemia cell line) on day 7 by 50%; format: functional, cell-based; conditions: HL-60, 168 h
In short: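 HL-60 cells were grown in RPMI 1640 with 10% heat-inactivated FBS at 37 °C in humidified 10% CO2, resuspended at 10⁵/mL, and given drug. Drug was dissolved in DMSO, with at most 0.2% DMSO in the culture. Cells were counted by Coulter counter on day 7. IC50 is the concentration that reduced cell number by 50%. Values are from three experiments.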

Row | SMILES | IC50 (HL-60 [2]) | Potency (HL-60 [1])
1 | CC(C)NC(=O)OCc1ccccc1COC(=O)NC(C)C | > 300000 nM | <0.005
2 | CC(C)NC(=O)OCc1c(COC(=O)NC(C)C)c(-c2ccc(Cl)cc2)n2c1SCC2 | 850 nM | 1.76
3 | CC(C)NC(=O)OCc1c(COC(=O)NC(C)C)c(-c2ccc(F)cc2)n2c1SCC2 | 1600 nM | 0.94
4 | CC(C)NC(=O)OCc1c(COC(=O)NC(C)C)c(-c2ccc(Cl)c(Cl)c2)n2c1SCC2 | 1900 nM | 0.79

Continued by falling IC50 (HL-60 [2]), values first:

Row | IC50 (HL-60 [2]) | SMILES | Potency (HL-60 [1])
5 | 1500 nM | CC(C)NC(=O)OCc1c(COC(=O)NC(C)C)c(-c2ccc(Cl)c(Cl)c2)n2c1CCC2 | 1
6 | 1500 nM | CC(C)NC(=O)OCc1c(COC(=O)NC(C)C)c(-c2ccccc2)n2c1SCC2 | 1

Source: ChEMBL document CHEMBL1124298, “Synthesis and antineoplastic activity of 5-aryl-2,3-dihydropyrrolo[2,1-b]thiazole-6,7-dimethanol 6,7-bis(isopropylcarbamates)” (J Med Chem, 1988)
